We go through eleven molecules from ChEMBL document CHEMBL3046765, “Subnanomolar inhibitor of cytochrome bc1 complex designed by optimizing interaction with conformationally flexible residues” (J Am Chem Soc, 2010).

The target in one assay is Cytochrome b (Sus scrofa, UniProt P24964). In words: Inhibition of Sus scrofa (pig) heart cytochrome bc1 complex using succinate and cytochrome c as substrates by spectrophotometric analysis.
The target of assay [1] is T1, Succinate dehydrogenase [ubiquinone] iron-sulfur subunit, mitochondrial (Sus scrofa) (UniProt Q007T0).
T1 sequence (whole entry): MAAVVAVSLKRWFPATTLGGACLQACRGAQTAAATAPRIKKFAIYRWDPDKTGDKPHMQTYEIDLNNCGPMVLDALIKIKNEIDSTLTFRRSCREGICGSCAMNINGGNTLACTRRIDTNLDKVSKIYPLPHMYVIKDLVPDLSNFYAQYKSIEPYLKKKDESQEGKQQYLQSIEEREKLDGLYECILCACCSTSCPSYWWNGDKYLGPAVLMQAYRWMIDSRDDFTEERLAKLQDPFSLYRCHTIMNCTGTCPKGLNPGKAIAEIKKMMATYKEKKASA
As to the kind of experiment: Inhibition of Sus scrofa (pig) heart succinate-cytochrome c reductase (Electron transport protein complex 2/3) using succinate and cytochrome c as substrate by spectrophotometric analysis. A digest of the protocol:
(§1)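 Progress curves at 0–5 nM inhibitor fitted by nonlinear regression for v0, vs, kobs; kobs versus inhibitor gives k+0, k−0; Ki = k−0/k+0. Cytochrome c 4–48 µM varied at fixed inhibitor for mechanism.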

The target in assay [2] is Succinate-ubiquinone oxidoreductase (Sus scrofa) (UniProt A5GZW8+D0VWV4). As to the kind of experiment: Inhibition of Sus scrofa (pig) heart succinate-ubiquinone reductase using succinate and DCIP as substrate by spectrophotometric analysis by spectrophotometric analysis. Format: protein-complex assay. In outline: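 Porcine heart SCR preparation; complex II activity as succinate oxidation by 53 µM DCIP in 100 mM PBS pH 7.4, 0.3 mM EDTA, 20 mM succinate, 23°C, started by enzyme addition. DCIP reduction followed continuously at A600 (ε 21 mM−1cm−1) with varying inhibitor concentrations.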

Assay [3] is filed under the species Sus scrofa. In words: Competitive inhibition of Sus scrofa (pig) heart cytochrome bc1 complex using ubiquinol as substrate.
Assay [4] concerns the target T1, Succinate dehydrogenase [ubiquinone] iron-sulfur subunit, mitochondrial (Sus scrofa). As to the kind of experiment: Inhibition of Sus scrofa (pig) heart succinate-cytochrome c reductase (Electron transport protein complex 2/3) using succinate and cytochrome c as substrate at 1 to 5 nM by spectrophotometric analysis. A digest of the protocol:
as §1

Assay [5] is filed under the species Sus scrofa. As to the kind of experiment: Non-competitive inhibition of Sus scrofa (pig) heart cytochrome bc1 complex using cytochrome c as substrate. A digest of the protocol: as §1
Assay [6] concerns the target Cytochrome b (Sus scrofa) (UniProt P24964). As to the kind of experiment: Inhibition of Sus scrofa (pig) heart cytochrome bc1 complex using succinate as substrate at 7.5 to 25 nM by spectropfhotometric analysis.
Assay [7] shares this target. As to the kind of experiment: Ratio of pyraclostrobin Ki to compound Ki for Sus scrofa (pig) heart cytochrome bc1 complex.
Assay [8] shares this target. In words: Ratio of kresoxim-methyl Ki to compound Ki for Sus scrofa (pig) heart cytochrome bc1 complex.
Assay [9] has the same target. In words: Ratio of azoxystobin Ki to compound Ki for Sus scrofa (pig) heart cytochrome bc1 complex.

Activity calls are given as the source filed them. The rule behind the calls is not given here.

Cytochrome b, sequence (P24964 whole entry): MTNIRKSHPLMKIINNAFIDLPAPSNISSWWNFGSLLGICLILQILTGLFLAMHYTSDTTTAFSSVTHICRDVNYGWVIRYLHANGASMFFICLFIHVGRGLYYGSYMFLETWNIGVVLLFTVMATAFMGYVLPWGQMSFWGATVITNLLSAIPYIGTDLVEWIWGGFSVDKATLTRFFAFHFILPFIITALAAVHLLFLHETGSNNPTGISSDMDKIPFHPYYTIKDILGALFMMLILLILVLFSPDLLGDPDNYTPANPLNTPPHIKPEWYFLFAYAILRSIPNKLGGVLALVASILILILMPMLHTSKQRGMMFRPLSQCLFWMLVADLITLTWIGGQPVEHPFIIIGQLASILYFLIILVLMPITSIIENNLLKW
Cytochrome b (Sus scrofa), sequence (P24964 whole entry): as above

The term Ki denotes a dissociation constant, usually derived from enzyme kinetics or from competition with a known ligand. As to `CO/C=C(/C(=O)OC)c1ccccc1COc1cc(-c2ccccc2OC)nn1C`, the affinity on Cytochrome b, expressed as Ki, was 29.1 nM.
With `CO/N=C(/C(=O)OC)c1ccccc1COc1cc(-c2ccccc2O)nn1C`, the inhibition result in [1] was “Active”. In assay [2], the inhibition result is “inactive”. Further, on Cytochrome b, the affinity, expressed as Ki, was 3.8 nM.
For the molecule `CO/C=C(/C(=O)OC)c1ccccc1COc1cc(-c2cc(C)ccc2O)nn1C`, the inhibition result in assay [1] was “Active”. For the same molecule, in assay [2], the inhibition result is “inactive”. Further, at Cytochrome b, the Ki amounted to 3.1 nM.
In the case of `CO/C=C(/C(=O)OC)c1ccccc1COc1cc(-c2cc(Cl)ccc2O)nn1C`, the inhibition entry (in the assay filed under Sus scrofa [3]; in assay [4]; in the assay filed under Sus scrofa [5]; in assay [6]) was “Active” in each case. Also, the inhibition entry in assay [2] is “inactive”. The Ratio Ki was 5.8 in assay [7], 280 in assay [8] and 522 in assay [9]. Further, on Cytochrome b, the Ki was 0.57 nM.
Take `CO/N=C(/C(=O)OC)c1ccccc1COc1ccccc1C` [KRESOXIM-METHYL]: on Cytochrome b, the affinity, expressed as Ki, was 160 nM.
For the molecule `CO/C=C(/C(=O)OC)c1ccccc1COc1cc(-c2cc(C)ccc2OC)nn1C`, the Ki at Cytochrome b was determined as 19.9 nM.
On to `CO/C=C(/C(=O)OC)c1ccccc1COc1cc(-c2ccccc2O)nn1C`, for which the inhibition entry in [1] was “Active”. Also, in [2], the inhibition entry is “inactive”. This molecule had an inhibition constant Ki on Cytochrome b of 1.2 nM.
Take `CO/C=C(/C(=O)OC)c1ccccc1COc1cc(-c2ccccc2OCc2ccccc2)nn1C`: the Ki at Cytochrome b was determined as 12.7 nM.
On the same count and under the same terms, then `CO/C=C(/C(=O)OC)c1ccccc1Oc1cc(Oc2ccccc2C#N)ncn1` [AZOXYSTROBIN], with 298 nM; and `COC(=O)N(OC)c1ccccc1COc1ccn(-c2ccc(Cl)cc2)n1` [PYRACLOSTROBIN], with 3.3 nM.
In turn, `CO/C=C(/C(=O)OC)c1ccccc1COc1cc(-c2ccccc2OC(=O)c2ccc(F)cc2)nn1C` displayed a Ki on Cytochrome b of 97.7 nM.
